According to ChEMBL document CHEMBL1795216, “Synthesis and biological evaluations of novel apocynin analogues” (Eur J Med Chem, 2011):
Calls of active or inactive are those of the source. The rule behind the calls is not given here.

Tests used:
Format in all cases: functional, cell-based
RAW264.7 [1] = assay: Antioxidant activity in lipopolysaccharide-stimulated mouse RAW264.7 cells assessed as decrease in ROS level at 0.1 to 10 uM using DCFH-DA by fluorescence assay
In short: (§1)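 RAW 264.7 cells (DMEM, 10% FBS, penicillin-streptomycin) seeded for 24 h, then treated with compounds at […] with or without LPS […]. Loaded with […] DCFH-DA for 20 min at 37 °C in 5% CO2, washed three times with PBS. Fluorescence read at ex488/em525 by laser scanning microscopy and quantified on a microplate reader.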

RAW264.7 [2] = assay: Inhibition of LPS-induced P67phox protein expression in mouse RAW264.7 cells up to 10 uM pretreated for 1 hr before LPS challenge by Western blot analysis
In short: (§2)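 RAW 264.7 cells pretreated 1 h with compound at […], then stimulated with LPS […] for 24 h. Cytoplasmic extracts run on 12% SDS gel and transferred to PVDF. Membranes blocked in 5% nonfat milk/TBS, probed overnight at 4 °C with mouse anti-p67phox and β-actin (1:2000). HRP anti-mouse secondary 1 h at room temperature, ECL detection.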

RAW264.7 [3] = assay: Protection against LPS-induced cytotoxicity in mouse RAW264.7 cells assessed as cell viability at 0.1 to 100 uM pretreated for 1 hr before LPS challenge measured after 24 hrs by MTT assay
In short: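 RAW 264.7 cells seeded at 10⁴/well in 96-well plates and grown 24 h at 37 °C, 5% CO2. Pretreated with compounds at […] for 1 h, washed, then exposed to LPS for 24 h. MTT 0.5 mg/ml added for 4 h, formazan dissolved in DMSO, absorbance read at 570 nm.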

RAW264.7 [4] = assay: Antioxidant activity in lipopolysaccharide-stimulated mouse RAW264.7 cells assessed as decrease in ROS level using DCFH-DA by fluorescence assay; in short: as §1
RAW264.7 [5] = assay: Inhibition of LPS-induced P67phox protein expression in mouse RAW264.7 cells compound pretreated for 1 hr before LPS challenge by Western blot analysis; in short: as §2

**Q.** What does the source list for COc1cc(C(C)=O)cc(/C=[N+](\[O-])C(C)(C)C)c1O?
**A.** Activity (RAW264.7 [1]): inactive; inhibition (RAW264.7 [2]): inactive

**Q.** What does the source list for COc1cc(C(C)=O)cc(CNc2cc(C(C)=O)cc(OC)c2O)c1O?
**A.** Activity (RAW264.7 [3]): Active; Activity (RAW264.7 [4]): Dose-dependent effect; inhibition (RAW264.7 [5]): Dose-dependent effect

**Q.** With COc1cc(C(C)=O)cc(NC(=O)CCCC[C@@H]2CCSS2)c1O as the molecule, how does the Activity (RAW264.7 [3]) read?
**A.** Its Activity is “Active”.

**Q.** And the Activity (RAW264.7 [4])?
**A.** Its Activity is “Dose-dependent effect”.

**Q.** What about the inhibition (RAW264.7 [5]) of the same molecule?
**A.** The inhibition was “Dose-dependent effect”.

**Q.** Which results are given for COc1cc(C(C)=O)ccc1O?
**A.** Activity (RAW264.7 [3]): inactive; Activity (RAW264.7 [1]): inactive; inhibition (RAW264.7 [2]): inactive
